Measurements reported in ChEMBL document CHEMBL2434839, “Isoxazole derivatives as potent transient receptor potential melastatin type 8 (TRPM8) agonists” (Eur J Med Chem, 2013).
Calls of active or inactive are those of the source. The calls are words filed in the database; no cut-off is given here.

Assays:
Mus musculus [1] = assay: Potentiation of acetone-induced cold allodynic response in Swiss CD-1 mouse chronic constriction injury model applied topically 20 mins prior to acetone-challenge measured for 7 to 9 mins post acetone-challenge; assay type: functional, organism-based
Method in brief: (§1)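 Male Swiss CD1 mice (30–35 g) with sciatic nerve chronic constriction injury under xylazine/ketamine i.p. Day 14: 50 µl of compound at 20% w/v in absolute ethanol applied topically to the operated paw (vehicle: ethanol). After 20 min, acetone applied. Brisk paw withdrawals counted in three 2-min windows about 5 min apart, as totals and per phase. n = 6 per group.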

Mus musculus [2] = assay: Potentiation of acetone-induced cold allodynic response in Swiss CD-1 mouse chronic constriction injury model applied topically 20 mins prior to acetone-challenge measured up to 2 mins post acetone-challenge; assay type: functional, organism-based; method in brief: as §1
F11 [3] = assay: (§2) Agonist activity at TRPM8 in differentiated rat/mouse F11 cells assessed as increase in intracellular Ca2+ level by Fura-2-AM based fluorescence assay; assay type: cell-based
Method in brief: (§3)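 In differentiated F11 cells, L-menthol was perfused for 20 s at 1–300 µM in Normal Krebs, pH 7.4, room temperature. Fura-2 340/380 ratio was imaged every 3 s as F/F0. EC50 came from a fit to y = max/(1 + x/EC50)^n. Mean ± SEM of 23–28 determinations over at least 3 sessions.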

[4] = as §2; assay type: cell-based; method in brief: as §3
Mus musculus [5] = assay: Potentiation of acetone-induced cold allodynic response in Swiss CD-1 mouse chronic constriction injury model applied topically 20 mins prior to acetone-challenge measured for 14 to 16 mins post acetone-challenge; assay type: functional, organism-based; method in brief: as §1
Mus musculus [6] = assay: Potentiation of acetone-induced cold allodynic response in Swiss CD-1 mouse chronic constriction injury model applied topically 20 mins prior to acetone-challenge; assay type: functional, organism-based; method in brief: as §1
F11 [7] = assay: Agonist activity at TRPM8 in differentiated rat/mouse F11 cells assessed as increase in intracellular Ca2+ level at 10 to 1000 uM by Fura-2-AM based fluorescence assay relative to menthol; assay type: cell-based
Method in brief: (§4)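 Differentiated F11 cells (≥72 h in 2% FBS plus retinoic acid) in Normal Krebs, pH 7.4, room temperature. Compounds perfused over the stated ranges. Fura-2 340/380 nm ratio read every 3 s after background correction. Peak F/F0 normalized to the maximal menthol response for efficacy. For potency, F/F0 was normalized to each compound's own maximum and fitted to y = max/(1 + […])^n.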

F11 [8] = assay: Agonist activity at TRPM8 in differentiated rat/mouse F11 cells assessed as increase in intracellular Ca2+ level at 0.3 to 100 uM by Fura-2-AM based fluorescence assay relative to menthol; assay type: cell-based; method in brief: as §4
F11 [9] = assay: Agonist activity at TRPM8 in differentiated rat/mouse F11 cells assessed as increase in intracellular Ca2+ level at 0.1 to 300 uM by Fura-2-AM based fluorescence assay relative to menthol; assay type: cell-based; method in brief: as §4
F11 [10] = assay: Agonist activity at TRPM8 in differentiated rat/mouse F11 cells assessed as increase in intracellular Ca2+ level at 1 to 100 uM by Fura-2-AM based fluorescence assay relative to menthol; assay type: cell-based; method in brief: as §4
F11 [11] = assay: Agonist activity at TRPM8 in differentiated rat/mouse F11 cells assessed as increase in intracellular Ca2+ level at 0.01 to 30 uM by Fura-2-AM based fluorescence assay relative to menthol; assay type: cell-based; method in brief: as §4
F11 [12] = assay: Agonist activity at TRPM8 in differentiated rat/mouse F11 cells assessed as increase in intracellular Ca2+ level at 0.01 to 100 uM by Fura-2-AM based fluorescence assay relative to menthol; assay type: cell-based; method in brief: as §4
F11 [13] = assay: Agonist activity at TRPM8 in differentiated rat/mouse F11 cells assessed as increase in intracellular Ca2+ level at 1 to 500 uM by Fura-2-AM based fluorescence assay relative to menthol; assay type: cell-based; method in brief: as §4
F11 [14] = assay: Agonist activity at TRPM8 in differentiated rat/mouse F11 cells assessed as increase in intracellular Ca2+ level at 0.001 to 30 uM by Fura-2-AM based fluorescence assay relative to menthol; assay type: cell-based; method in brief: as §4
F11 [15] = assay: (§5) Agonist activity at TRPM8 in differentiated rat/mouse F11 cells assessed as increase in intracellular Ca2+ level measured after 20 seconds by Fura-2-AM based fluorescence assay; assay type: cell-based; method in brief: as §3
[16] = as §5; assay type: cell-based; method in brief: as §3
F11 [17] = assay: Agonist activity at TRPM8 in differentiated rat/mouse F11 cells at 100 uM treated in Ca2+-free solution by Fura-2-AM based fluorescence assay; assay type: cell-based
Method in brief: (§6)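 Fura-2 ratiometric Ca2+ imaging in F11 cells differentiated ≥72 h in medium with 2% FBS and retinoic acid, on poly-L-lysine coverslips, at room temperature in Normal Krebs (mM: NaCl 160, KCl 5.5, CaCl2 1.5, MgSO4 1.2, HEPES 10, glucose 10, pH 7.4). Menthol 100 µM perfused alone, with BCTC co-perfusion, or in Ca2+-free solution plus 1 mM EDTA. Peak F/F0 quantified.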

F11 [18] = assay: Agonist activity at TRPM8 in differentiated rat/mouse F11 cells assessed as increase in intracellular Ca2+ level at 1 to 300 uM measured after 1 to 15 seconds by Fura-2-AM based fluorescence assay; assay type: cell-based; method in brief: as §3
F11 [19] = assay: Agonist activity at TRPM8 in differentiated rat/mouse F11 cells assessed as effect on intracellular Ca2+ level at 100 uM by Fura-2-AM based fluorescence assay in presence of TRPM8 antagonist BCTC; assay type: cell-based; method in brief: as §6

EC50 [4] | Compound | Activity (Mus musculus [1]) | Activity (Mus musculus [2]) | Activity (F11 [3]) | Activity (Mus musculus [5]) | further results
400 µM | Cc1cc(NCc2ccccc2)no1 | inactive | inactive | Dose-dependent effect | inactive | Activity (Mus musculus [6]): inactive; Efficacy (F11 [7]): 82%
13.9 µM | Cc1cc(NCC2CCCCC2)no1 |  |  | Dose-dependent effect |  | Efficacy (F11 [8]): 64%
12 µM | Cc1cc(NCc2ccccc2[N+](=O)[O-])no1 |  |  | Dose-dependent effect |  | Efficacy (F11 [9]): 66%
18.9 µM | Cc1cc(NCc2ccc([N+](=O)[O-])cc2)no1 |  |  | Dose-dependent effect |  | Efficacy (F11 [9]): 74%
17.3 µM | CCCCNc1ccon1 |  |  | Dose-dependent effect |  | Efficacy (F11 [10]): 69%
0.16 µM | Cc1cc(NCC(C)C)no1 | inactive | Active | Dose-dependent effect | inactive | Activity (Mus musculus [6]; TDE = time-dependent effect): tde; Efficacy (F11 [11]): 58%
0.5 µM | Cc1cc(NCCC(C)C)no1 | inactive | Active | Dose-dependent effect | inactive | Activity (Mus musculus [6]; TDE = time-dependent effect): tde; Efficacy (F11 [12]): 66%
48.4 µM | Cc1cc(NCC(C)C)on1 |  |  | Dose-dependent effect |  | Efficacy (F11 [13]): 36%
0.1 µM | Cc1cc(NC(C)C)no1 | inactive | Active | Dose-dependent effect | inactive | Efficacy (F11 [14]): 53%; Activity (Mus musculus [6]; TDE = time-dependent effect): tde
3.6 µM | CCCCNc1cc(C)on1 | inactive | Active | Dose-dependent effect | inactive | Activity (Mus musculus [6]): inactive; Efficacy (F11 [12]): 89%
 | CC(C)[C@@H]1CC[C@@H](C)C[C@H]1O [LEVOMENTHOL] | Active | inactive |  | inactive | Activity (F11 [15]): Dose-dependent effect; EC50 [16]: 23.4 µM; Activity (F11 [17]): inactive; Activity (F11 [18]): Active; Activity (F11 [19]): inactive
100 µM | CCCCNc1cc(C)no1 |  |  | Dose-dependent effect |  | Efficacy (F11 [7]): 32%
13.2 µM | CC(C)CNc1ccon1 |  |  | Dose-dependent effect |  | Efficacy (F11 [10]): 72%
